Assay [1] has as its target T1, rat mGlu8 (Rattus norvegicus, UniProt P70579). Put plainly: Thallium flux assay, HEK293 cells expressing rat mGlu8 and GIRK1/2 channels. It counts as cell-based.
The next assay has as its target human mGlu4 (Homo sapiens, UniProt Q14833). Put plainly: Calcium mobilization assay, human mGlu4/Gqi5/CHO cells. The following applies: for Kb / log α (affinity cooperativity) / log β (efficacy cooperativity) / α / β: calcium assay. The class given is cell-based.
For another assay, the target named is rat mGlu7 (Rattus norvegicus, UniProt P35400). Briefly: Calcium mobilization assay, rat mGlu7/Gα15/HEK cells. The class given is cell-based. The following applies: for Kb / log α (affinity cooperativity) / log β (efficacy cooperativity) / log τB / α / β / τB: calcium assay. A general note: Calcium flux is commonly read through the fluorescence of an indicator in the cells.
Chain of rat mGlu7 (P35400 35-915): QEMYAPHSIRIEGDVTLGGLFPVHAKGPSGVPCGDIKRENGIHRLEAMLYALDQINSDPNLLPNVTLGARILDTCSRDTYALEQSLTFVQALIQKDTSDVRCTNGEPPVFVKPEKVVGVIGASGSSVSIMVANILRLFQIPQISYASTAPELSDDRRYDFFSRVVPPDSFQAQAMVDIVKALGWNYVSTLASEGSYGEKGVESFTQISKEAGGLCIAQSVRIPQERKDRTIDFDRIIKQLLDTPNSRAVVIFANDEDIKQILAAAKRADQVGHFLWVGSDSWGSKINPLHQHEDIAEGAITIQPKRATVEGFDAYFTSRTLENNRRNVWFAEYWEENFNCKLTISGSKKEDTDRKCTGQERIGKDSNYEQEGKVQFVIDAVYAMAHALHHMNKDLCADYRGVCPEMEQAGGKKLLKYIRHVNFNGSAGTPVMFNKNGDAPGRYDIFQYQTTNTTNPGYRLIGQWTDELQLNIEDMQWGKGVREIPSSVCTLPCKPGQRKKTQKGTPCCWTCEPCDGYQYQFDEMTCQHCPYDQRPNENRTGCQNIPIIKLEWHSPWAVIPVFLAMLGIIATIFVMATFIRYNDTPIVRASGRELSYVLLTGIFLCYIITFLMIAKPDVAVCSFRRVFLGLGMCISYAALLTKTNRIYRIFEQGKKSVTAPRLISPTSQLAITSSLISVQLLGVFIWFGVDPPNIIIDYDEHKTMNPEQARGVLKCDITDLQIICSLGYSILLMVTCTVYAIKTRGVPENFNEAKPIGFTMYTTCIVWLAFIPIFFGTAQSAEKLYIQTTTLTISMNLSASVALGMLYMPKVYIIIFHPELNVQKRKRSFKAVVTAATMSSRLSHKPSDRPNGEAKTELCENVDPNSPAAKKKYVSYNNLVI

Assay [2] concerns the target T1, rat mGlu8. Put plainly: Calcium mobilization assay, rat mGlu8/Gα15/HEK cells. It counts as cell-based. The following applies: for Kb / log α (affinity cooperativity) / log β (efficacy cooperativity) / log τB / α / β / τB: calcium assay.
In a further assay the target is rat mGlu2 (Rattus norvegicus, UniProt P31421). Briefly: Fold-shift assay in rat mGlu2/Gα15-expressing cells. The following applies: listed as VU0155094. It counts as cell-based.
Chain of rat mGlu2 (P31421 19-872): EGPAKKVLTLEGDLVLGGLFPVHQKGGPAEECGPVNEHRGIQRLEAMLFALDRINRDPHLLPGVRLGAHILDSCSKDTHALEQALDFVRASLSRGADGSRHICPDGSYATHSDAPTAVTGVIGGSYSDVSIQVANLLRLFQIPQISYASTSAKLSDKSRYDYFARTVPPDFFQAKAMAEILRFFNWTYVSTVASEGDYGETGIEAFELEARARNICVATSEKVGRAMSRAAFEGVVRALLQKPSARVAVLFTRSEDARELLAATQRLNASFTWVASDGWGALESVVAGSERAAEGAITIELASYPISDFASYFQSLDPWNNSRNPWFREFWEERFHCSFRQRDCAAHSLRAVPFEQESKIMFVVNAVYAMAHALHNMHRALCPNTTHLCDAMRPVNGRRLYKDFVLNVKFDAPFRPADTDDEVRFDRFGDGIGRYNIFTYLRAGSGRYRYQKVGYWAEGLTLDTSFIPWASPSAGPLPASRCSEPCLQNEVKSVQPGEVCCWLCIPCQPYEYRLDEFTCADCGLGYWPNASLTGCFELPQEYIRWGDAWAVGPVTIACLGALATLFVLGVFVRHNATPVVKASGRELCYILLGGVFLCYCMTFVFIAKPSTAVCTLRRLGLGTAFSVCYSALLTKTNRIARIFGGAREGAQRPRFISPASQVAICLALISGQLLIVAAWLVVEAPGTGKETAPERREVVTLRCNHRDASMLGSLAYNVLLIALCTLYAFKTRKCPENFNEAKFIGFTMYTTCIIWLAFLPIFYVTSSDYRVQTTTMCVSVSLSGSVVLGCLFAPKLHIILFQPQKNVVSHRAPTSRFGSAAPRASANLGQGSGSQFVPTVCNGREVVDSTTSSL
The test system of another assay is SC-CA1 synapse. Briefly: Extracellular field potential recordings. Details: species or system C57BL6/J mice. The following applies: for effect on fEPSP slope: agonist alone: 3 μM LSP1-2111, 1 μM DCPG or 30 μM LSP4-2022. A digest of the protocol:
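Coronal hippocampal slices (400 μm) from six-week-old male mice anesthetized with isoflurane, cut in ice-cold sucrose solution. Slices recovered in NMDG-HEPES (15 min, 32 °C), then in ACSF (≥1 h, RT), and were perfused with 32 °C ACSF. CA1 stratum radiatum recordings used paired pulses (100 μs, 20 ms apart, 0.05 Hz). After 10 min baseline, drugs in ACSF were given for 5 or 10 min; PAM was preapplied 5 min, then coapplied with agonist. Slopes from three sweeps were averaged and normalized to predrug baseline. Paired-pulse ratio was second/first slope. N = 3–4; mean ± SEM.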

Another assay has as its target mGlu4 (Rattus norvegicus, UniProt P31423). Briefly: Thallium flux assay, cells expressing mGlu4 and GIRK1/2. It counts as cell-based. The following applies: GIRK assay.

Marks after values point to notes of the source that are not given here.

Chain of human mGlu4 (Q14833 33-912): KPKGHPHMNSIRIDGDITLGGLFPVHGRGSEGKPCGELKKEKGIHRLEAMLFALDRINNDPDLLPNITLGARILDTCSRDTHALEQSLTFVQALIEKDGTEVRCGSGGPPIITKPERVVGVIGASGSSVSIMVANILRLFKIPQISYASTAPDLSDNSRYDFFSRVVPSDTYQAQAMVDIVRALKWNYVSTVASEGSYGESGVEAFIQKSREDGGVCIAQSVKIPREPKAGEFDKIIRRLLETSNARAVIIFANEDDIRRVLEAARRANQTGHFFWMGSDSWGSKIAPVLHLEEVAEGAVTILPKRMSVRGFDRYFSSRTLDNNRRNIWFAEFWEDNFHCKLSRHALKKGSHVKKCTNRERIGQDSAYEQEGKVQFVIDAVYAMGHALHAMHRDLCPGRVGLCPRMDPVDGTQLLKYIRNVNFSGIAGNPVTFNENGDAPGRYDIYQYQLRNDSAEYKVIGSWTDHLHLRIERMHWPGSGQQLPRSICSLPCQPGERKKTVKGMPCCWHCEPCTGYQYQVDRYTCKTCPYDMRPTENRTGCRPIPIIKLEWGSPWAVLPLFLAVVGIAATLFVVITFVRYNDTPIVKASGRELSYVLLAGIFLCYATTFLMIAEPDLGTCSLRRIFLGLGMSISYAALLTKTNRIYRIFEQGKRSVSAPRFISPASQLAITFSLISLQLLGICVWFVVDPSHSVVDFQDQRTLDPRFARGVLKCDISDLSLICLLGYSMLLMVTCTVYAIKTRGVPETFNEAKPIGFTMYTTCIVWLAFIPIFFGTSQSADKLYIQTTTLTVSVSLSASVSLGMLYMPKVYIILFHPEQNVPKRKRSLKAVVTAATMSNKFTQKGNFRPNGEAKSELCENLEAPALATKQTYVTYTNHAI
T1 sequence (P70579 34-908): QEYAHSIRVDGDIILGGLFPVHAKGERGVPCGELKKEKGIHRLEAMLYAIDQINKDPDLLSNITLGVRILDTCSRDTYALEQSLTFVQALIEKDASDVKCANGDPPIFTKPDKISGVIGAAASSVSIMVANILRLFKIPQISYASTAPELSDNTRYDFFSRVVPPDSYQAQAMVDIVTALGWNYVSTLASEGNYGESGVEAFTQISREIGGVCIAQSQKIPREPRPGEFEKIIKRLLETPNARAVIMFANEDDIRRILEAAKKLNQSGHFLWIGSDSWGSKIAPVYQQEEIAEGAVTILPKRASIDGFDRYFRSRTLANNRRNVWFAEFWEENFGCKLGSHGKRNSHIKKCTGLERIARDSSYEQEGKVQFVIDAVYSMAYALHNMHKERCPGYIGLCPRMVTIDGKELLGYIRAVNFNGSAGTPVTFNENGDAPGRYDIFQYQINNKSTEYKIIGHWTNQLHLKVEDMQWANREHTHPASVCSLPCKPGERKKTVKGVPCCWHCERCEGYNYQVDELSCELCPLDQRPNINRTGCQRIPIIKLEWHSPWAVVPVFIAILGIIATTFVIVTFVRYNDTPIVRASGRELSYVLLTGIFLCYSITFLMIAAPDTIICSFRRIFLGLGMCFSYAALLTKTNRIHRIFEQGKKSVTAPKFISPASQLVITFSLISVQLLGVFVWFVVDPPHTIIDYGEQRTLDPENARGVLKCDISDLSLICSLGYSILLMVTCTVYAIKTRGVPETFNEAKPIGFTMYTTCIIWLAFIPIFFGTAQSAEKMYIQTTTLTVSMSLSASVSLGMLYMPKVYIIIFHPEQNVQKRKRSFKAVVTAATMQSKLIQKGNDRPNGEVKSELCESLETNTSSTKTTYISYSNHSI
Chain of mGlu4 (P31423 33-912): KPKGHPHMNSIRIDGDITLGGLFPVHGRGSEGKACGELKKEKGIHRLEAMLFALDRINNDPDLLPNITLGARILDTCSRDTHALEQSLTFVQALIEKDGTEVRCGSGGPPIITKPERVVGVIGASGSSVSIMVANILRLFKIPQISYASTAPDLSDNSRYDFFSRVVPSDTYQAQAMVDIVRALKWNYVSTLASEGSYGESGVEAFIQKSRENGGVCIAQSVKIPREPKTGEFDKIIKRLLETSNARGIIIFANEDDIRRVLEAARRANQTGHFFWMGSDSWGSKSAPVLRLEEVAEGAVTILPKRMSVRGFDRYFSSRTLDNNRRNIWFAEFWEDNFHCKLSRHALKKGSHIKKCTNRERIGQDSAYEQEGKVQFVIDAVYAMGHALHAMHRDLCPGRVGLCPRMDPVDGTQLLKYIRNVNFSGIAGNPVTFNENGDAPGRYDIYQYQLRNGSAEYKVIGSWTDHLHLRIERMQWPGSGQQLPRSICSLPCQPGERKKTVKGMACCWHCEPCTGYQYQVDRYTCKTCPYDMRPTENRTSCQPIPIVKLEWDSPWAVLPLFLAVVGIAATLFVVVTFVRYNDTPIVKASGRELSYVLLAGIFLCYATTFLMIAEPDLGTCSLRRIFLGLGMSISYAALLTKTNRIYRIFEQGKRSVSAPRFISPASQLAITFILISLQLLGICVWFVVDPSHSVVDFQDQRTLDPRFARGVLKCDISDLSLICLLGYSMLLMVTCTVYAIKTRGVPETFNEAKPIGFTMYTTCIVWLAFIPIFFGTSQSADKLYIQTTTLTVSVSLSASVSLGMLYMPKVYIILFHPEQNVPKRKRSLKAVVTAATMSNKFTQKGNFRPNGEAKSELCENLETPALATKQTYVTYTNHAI

As to `COC(=O)c1ccc(-n2c(C)cc(C(=O)CSc3ccc(NC(C)=O)cc3)c2C)cc1` [Compound 1, methyl 4-(3-(2-((4-acetamidophenyl)thio)acetyl)-2,5-dimethyl-1H-pyrrol-1-yl)benzoate], at rat mGlu8 [1], the EC50 (in general, the concentration that produces a half-maximal response) was 1.62 µM. Also, the “agonist activity in the absence of glutamate” value at rat mGlu8 [1] is given as “did not exhibit agonist activity”. In addition, the Kb was 13.3 µM on human mGlu4 (KB, agonist Glu); 13.2 µM at human mGlu4 (KB, agonist L-AP4); 10.6 µM at human mGlu4 (KB, agonist LSP4-2022); 13.2 µM at human mGlu4 (pKB, agonist L-AP4, eq 2); 8 µM at rat mGlu7 (KB, agonist LSP4-2022); 17 µM at rat mGlu7 (pKB, agonist Glu, eq 2). For the same compound, the Kb was 4.17 µM on rat mGlu7 (pKB, agonist L-AP4, eq 2); 8.6 µM on rat mGlu8 [2] (agonist Glu); 14.7 µM on rat mGlu8 [2] (agonist L-AP4); 14 µM at rat mGlu8 [2] (agonist LSP4-2022). Moreover, the “log α (affinity cooperativity)” value at human mGlu4 (agonist Glu) is given as 0.28 ± 0.07; at human mGlu4 (agonist L-AP4), “–0.15 ± 0.30 ^k”; at human mGlu4 (agonist LSP4-2022), 0.17 ± 0.13 ^l; on rat mGlu7 (agonist Glu), 0.58 ± 0.13; on rat mGlu7 (agonist L-AP4), 0.39 ± 0.21; at rat mGlu7 (agonist LSP4-2022) it was 0.82 ± 0.26 ^l. Besides, the figures for the “log α (affinity cooperativity)” value on rat mGlu8 [2] (agonist Glu), at rat mGlu8 [2] (agonist L-AP4) and at rat mGlu8 [2] (agonist LSP4-2022) were 0.61 ± 0.39, 0.92 ± 0.08 ^k and 0.93 ± 0.06 ^l, respectively. For the same compound, the “log β (efficacy cooperativity)” value at human mGlu4 (agonist Glu) was 0.16 ± 0.08 ^f ^h; at human mGlu4 (agonist L-AP4), 0.67 ± 0.27 ^f ^i; on human mGlu4 (agonist LSP4-2022), 0.33 ± 0.07 ^j; on rat mGlu7 (agonist Glu) it was 0.68 ± 0.12 ^g ^h; on rat mGlu7 (agonist L-AP4), 0.07 ± 0.03 ^g ^i; on rat mGlu7 (agonist LSP4-2022), “–0.10 ± 0.10 ^g ^j”. For the same compound, the “log β (efficacy cooperativity)” value is on record as 0.08 ± 0.02 ^h on rat mGlu8 [2] (agonist Glu), 0.05 ± 0.03 ^i at rat mGlu8 [2] (agonist L-AP4) and 0.05 ± 0.06 ^j at rat mGlu8 [2] (agonist LSP4-2022). Besides, the α is reported as 1.9 at human mGlu4 (agonist Glu); 0.71 on human mGlu4 (agonist L-AP4); 1.5 on human mGlu4 (agonist LSP4-2022); 3.8 at rat mGlu7 (agonist Glu); 2.4 on rat mGlu7 (agonist L-AP4); 6.6 on rat mGlu7 (agonist LSP4-2022). In addition, the α at rat mGlu8 [2] (agonist Glu) amounted to 4.1; at rat mGlu8 [2] (agonist L-AP4), 8.3; on rat mGlu8 [2] (agonist LSP4-2022) it was 8.6. In addition, the β came to 1.4 at human mGlu4 (agonist Glu); 4.7 at human mGlu4 (agonist L-AP4); 2.1 on human mGlu4 (agonist LSP4-2022); 4.8 on rat mGlu7 (agonist Glu); 1.2 on rat mGlu7 (agonist L-AP4); 0.8 at rat mGlu7 (agonist LSP4-2022). In addition, the results for the β on rat mGlu8 [2] (agonist Glu), on rat mGlu8 [2] (agonist L-AP4) and on rat mGlu8 [2] (agonist LSP4-2022) were 1.2, 1.1 and 1.1, respectively. Further, the “fold greater modulator affinity with L-AP4 than with glutamate as agonist” value on rat mGlu7 (calcium) was found to be 4 fold. For the same compound, the “log τB” value is “–0.17 ± 0.03” on rat mGlu7 (agonist Glu); “–0.09 ± 0.04” at rat mGlu7 (agonist L-AP4); “–0.22 ± 0.06” on rat mGlu7 (agonist LSP4-2022); “–0.12 ± 0.03” on rat mGlu8 [2] (agonist Glu); “–0.14 ± 0.04” at rat mGlu8 [2] (agonist L-AP4); “–0.10 ± 0.06” on rat mGlu8 [2] (agonist LSP4-2022). The τB at rat mGlu7 (agonist Glu) amounted to 0.81; at rat mGlu7 (agonist LSP4-2022), 0.61; on rat mGlu8 [2] (agonist Glu), 0.75; on rat mGlu8 [2] (agonist L-AP4), 0.73; at rat mGlu8 [2] (agonist LSP4-2022) it was 0.80. Besides, the “shift of glutamate concentration-response (PAM or NAM activity) at mGlu2” value on rat mGlu2 is “inactive”. The “effect on paired-pulse ratio” value in the assay on SC-CA1 synapse (PAM and LSP4-2022 applied together) was “increases the paired-pulse ratio”.

Consider `N[C@@H](CCP(=O)(O)C(O)c1ccc(OCC(=O)O)cc1)C(=O)O` (stereo partly drawn) [LSP4-2022, (2S)-2-amino-4-(((4-(carboxymethoxy)phenyl)(hydroxy)methyl)(hydroxy)phosphoryl)butanoic acid, reference compound], for which, at human mGlu4 (calcium), the “Fold ΔpKA vs. Glu (fold higher affinity than glutamate)” value turned out to be 9 fold. Also, the “fold lower affinity compared to glutamate” value on rat mGlu8 [2] (calcium) is listed as 10 fold. Moreover, the “effect on paired-pulse ratio” value in the assay on SC-CA1 synapse (30 μM LSP4-2022 alone) was “causes an increase in paired-pulse ratio”. Besides, the “effect on fEPSP slope” value with SC-CA1 synapse is “causes a decrease in the fEPSP slope”.

Take `O=C(Nc1ccc(Oc2ccc(Cl)cn2)c(Cl)c1)c1ccccn1` [Compound 20, N-(3-chloro-4-((5-chloropyridin-2-yl)oxy)phenyl)picolinamide]: on mGlu4 (agonist Glu), the “log αβ (combined cooperativity)” value is 0.54 ± 0.06 ^i, the αβ worked out at 3.5 and the Kb was 0.306 µM. For the same compound, at mGlu4 (agonist L-AP4), the “log αβ (combined cooperativity)” value is listed as 0.58 ± 0.04 ^j, the αβ came out at 3.8 and the Kb is 0.304 µM. For the same compound, at mGlu4 (agonist LSP4-2022), the “log αβ (combined cooperativity)” value is 0.54 ± 0.003 ^k, the αβ is reported as 3.5 and the Kb is 0.268 µM.

As for `COc1cc(C(O)P(=O)(O)CC[C@H](N)C(=O)O)cc([N+](=O)[O-])c1O` (stereo partly drawn) [LSP1-2111, (2S)-2-amino-4-[hydroxy[hydroxy(4-hydroxy-3-methoxy-5-nitro-phenyl)methyl]phosphoryl]butanoic acid], the “effect on fEPSP slope” value in the assay on SC-CA1 synapse was “has no effect on fEPSP slope”.

Turning to `N[C@H](C(=O)O)c1ccc(C(=O)O)c(C(=O)O)c1` [DCPG, (S)-3,4-dicarboxyphenylglycine], the “effect on fEPSP slope” value with SC-CA1 synapse was “has no effect on fEPSP slope”.

For the origin of these results see article PMC4306484 (ACS Chemical Neuroscience, 2014).
